From ChEMBL document CHEMBL1764963, “In vitro and QSAR studies of cucurbitacins on HepG2 and HSC-T6 liver cell lines” (Bioorg Med Chem, 2011) come the findings set out here.

A short description of data set [1]: Antioxidant activity assessed as inhibition of free radical production at 0.58 mM within 6 mins by ABTS+ decolorization assay. In kind it is functional.
Data set [2] deals with HepG2. As to the kind of experiment: Hepatoprotective activity in human HepG2 cells assessed as inhibition of CCl4-induced toxicity at 100 uM after 24 hrs by MTT assay. In kind it is functional, cell-based. The essentials: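 HepG2 cells grown 10 days in EMEM with 10% FBS, then seeded 24 h at 30,000 cells/ml in 2% FBS. Test agent added together with CCl4 (4.5 x 10^-3 M) for 24 h. Silybin was tested at 1–200 uM. Cucurbitacins were tested at 0.5 and […] their IC50, then at 0.13 and 0.06. MTT read at 570 nm. % protection calculated against CCl4-only and media-only controls. Three experiments, ≥3 replicates each.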
For orientation: Tetrazolium assays rely on reduction of a dye to a coloured formazan, in cell work by metabolically active cells.

The subject of data set [3] is HepG2. As to the kind of experiment: (§1) Cytotoxicity against human HepG2 cells after 24 hrs assessed as inhibition of cell viability by MTT assay. In kind it is cell-based. To be noted: human, hepg2, 24 h.
For data set [4], the system named is HepG2. As to the kind of experiment: Hepatoprotective activity in human HepG2 cells assessed as inhibition of CCl4-induced toxicity after 24 hrs by MTT assay. The class given is functional, cell-based. The conditions noted are these: Homo sapiens, HepG2, 24 h.
Data set [5] can be described thus: Cytotoxicity against rat HSC-T6 cell after 24 hrs by MTT assay. The class given is cell-based. To be noted: rat, hsc-t6, 24 h.
Data set [6] in a line: Antiproliferative activity against serum-stimulated rat HSC-T6 cells after 24 hrs by MTT assay. The class given is functional, cell-based. The conditions noted are these: HSC-T6, 24 h.
For data set [7], the system named is HepG2. As to the kind of experiment: Hepatoprotective activity in human HepG2 cells assessed as protection against cell damage after 24 hrs by MTT assay. The class given is functional.
The next data set deals with HSC-T6. As to the kind of experiment: Cytotoxicity against rat HSC-T6 cell up to 300 uM after 24 hrs by MTT assay. The class given is functional, cell-based. The essentials:
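HSC-T6 rat stellate cells grown 4-5 days in EMEM/10% FBS, then seeded 24 h at 100,000 cells/ml in 2% FBS. Medium replaced with compound in fresh 10% FBS medium, two-fold dilutions across seven wells, for 24 h. Viability by MTT (570 nm) relative to cell-free and untreated controls. Three experiments, ≥3 replicates each.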

The subject of data set [8] is Radical scavenging activity. As to the kind of experiment: Antioxidant activity assessed as DPPH radical scavenging activity at 64 uM after 10 mins. The class given is functional. (The DPPH test is a chemical assay of radical scavenging.)
Data set [9] in a line: as §1. The class given is cell-based. To be noted: human, HepG2 cells; read-out: INH.
Data set [10] is described as follows: Inhibition of hyaluronidase activity at 71.68 mM.

pEC50: −log10 of the molar value. Activity calls are given as the source filed them. No cut-off for these calls is given here.

`Cc1c(C)c2c(c(C)c1O)CCC(C)(C(=O)O)O2` (stereo unspecified): the inhibition (as a rule, the relative decrease from the control value, in per cent) in data set [1] was 50%.

Take `COc1cc(C2Oc3cc([C@H]4Oc5cc(O)cc(O)c5C(=O)[C@@H]4O)ccc3OC2CO)ccc1O` (stereo partly specified) [SILIBININ]: the inhibition result in the data set on HepG2 [2] is “Active”. Besides, the Activity result was “Non-toxic” in the data set with HepG2 [3], “Non-toxic” in [5], 40% in the data set on HepG2 [7] and “Not toxic” in the data set on HSC-T6. Besides, the pEC50 (usually −log10 of the EC50, conventionally taken in molar units) with HepG2 [4] is 4.35; in [6], 4.73.

On to `O=C1O[C@H]([C@@H](O)CO)C(O)=C1O`, for which, in [8], the inhibition is 50%.

On to `ClC(Cl)(Cl)Cl` [CARBON TETRACHLORIDE], for which the cytotoxicity at 24 h in data set [9] was 50%.

As to `CCCCC1C(=O)N(c2ccccc2)N(c2ccccc2)C1=O`, in data set [10], the inhibition stood at 50%.
